Assay results as given in ChEMBL document CHEMBL4665711, “Synthesis of (Z)-3-(arylamino)-1-(3-phenylimidazo[1,5-a]pyridin-1-yl)prop-2-en-1-ones as potential cytotoxic agents” (Bioorg Med Chem Lett, 2020).

What was measured:
MDA-MB-231 = test: Cytotoxicity against human MDA-MB-231 cells assessed as reduction in cell viability incubated for 48 hrs by MTT assay; type: functional, cell-based; conditions: MDA-MB-231, 48 h
Method in brief: (§1)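 Cancer cell lines were exposed to drug for 48 h, and the 50% inhibitory concentration was determined. Values are averages of three individual experiments. A549, HCT-116, BT-474 and MDA-MB-231 are human lines; B16F10 is a murine melanoma line.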

BT-474 = test: Cytotoxicity against human BT-474 cells assessed as reduction in cell viability incubated for 48 hrs by MTT assay; type: functional, cell-based; conditions: BT-474, 48 h; method in brief: as §1
B16-F10 = test: Cytotoxicity against mouse B16-F10 cells assessed as reduction in cell viability incubated for 48 hrs by MTT assay; type: functional, cell-based; conditions: B16-F10, 48 h; method in brief: as §1
A549 = test: Cytotoxicity against human A549 cells assessed as reduction in cell viability incubated for 48 hrs by MTT assay; type: functional, cell-based; conditions: A549, 48 h; method in brief: as §1
HCT-116 = test: Cytotoxicity against human HCT-116 cells assessed as reduction in cell viability incubated for 48 hrs by MTT assay; type: functional, cell-based; conditions: HCT-116, 48 h; method in brief: as §1
[1] = Cytotoxicity against human lung cancer cells assessed as reduction in cell viability incubated for 48 hrs by MTT assay; type: functional; conditions: Lung cancer cell line
[2] = Cytotoxicity against human lung cancer cells assessed as reduction in cell viability incubated for 24 hrs by MTT assay; type: functional; conditions: Lung cancer cell line
[3] = Cytotoxicity against human breast cancer cells assessed as reduction in cell viability incubated for 24 hrs by MTT assay; type: functional; conditions: Breast cancer cell line

Row | SMILES | IC50 (MDA-MB-231) | IC50 (BT-474) | IC50 (B16-F10) | IC50 (A549) | IC50 (HCT-116) | IC50 [1] | GI50 [2] | GI50 [3]
1 | COc1ccc(N/C=C\C(=O)c2nc(-c3ccc(F)cc3)n3ccccc23)cc1 | > 30 µM | 15.7 µM | 2.56 µM | 19.2 µM | > 30 µM | – | – | –
2 | COC(=O)Nc1nc2cc(C(=O)c3cccs3)ccc2[nH]1 [NOCODAZOLE] | 1.83 µM | 2.72 µM | 3.12 µM | 3.63 µM | 2.82 µM | – | – | –
3 | COc1ccc(N/C=C\C(=O)c2nc(-c3ccc(C(F)(F)F)cc3)n3ccccc23)cc1 | > 30 µM | > 30 µM | > 30 µM | 21.8 µM | 7.72 µM | – | – | –
4 | O=C(/C=C\Nc1ccc2[nH]ccc2c1)c1nc(-c2ccc(C(F)(F)F)cc2)n2ccccc12 | 1.18 µM | 5.19 µM | 18.2 µM | 5.19 µM | 27.1 µM | – | – | –
5 | COc1ccc(N/C=C\C(=O)c2nc(-c3ccc(OC)cc3)n3ccccc23)cc1 | > 30 µM | 15.4 µM | 2.12 µM | – | > 30 µM | – | – | –
6 | COc1ccc(-c2nc(C(=O)/C=C\Nc3ccc(Cl)cc3)c3ccccn23)cc1 | > 30 µM | 37.3 µM | 1.24 µM | – | > 30 µM | – | – | –
7 | Cc1cc2cc(N/C=C\C(=O)c3nc(-c4ccc(F)cc4)n4ccccc34)ccc2[nH]1 | > 30 µM | > 30 µM | > 30 µM | > 30 µM | > 30 µM | – | – | –
8 | COc1ccc(-c2nc(C(=O)/C=C\Nc3ccc(F)cc3)c3ccccn23)cc1 | > 30 µM | > 30 µM | > 30 µM | > 30 µM | > 30 µM | – | – | –
9 | O=C(/C=C\Nc1cnc2ccccc2c1)c1nc(-c2ccccc2)n2ccccc12 | 12.3 µM | 19.7 µM | 3.78 µM | > 30 µM | > 30 µM | – | – | –
10 | O=C(/C=C\Nc1ccc(O)cc1)c1cn(-c2ccccc2)nc1-c1ccc(F)cc1 | – | – | – | – | – | 1.5 µM | – | –
11 | COc1ccc(N/C=C\C(=O)c2nc(-c3ccccc3)n3ccccc23)cc1 | 28.2 µM | 12.8 µM | 1.79 µM | > 30 µM | 7.01 µM | – | – | –
12 | O=C(/C=C\Nc1cnc2ccccc2c1)c1nc(-c2ccc(C(F)(F)F)cc2)n2ccccc12 | > 30 µM | > 30 µM | > 30 µM | > 30 µM | > 30 µM | – | – | –
13 | O=C(/C=C\Nc1ccc2cc[nH]c2c1)c1nc(-c2ccc(C(F)(F)F)cc2)n2ccccc12 | > 30 µM | > 30 µM | > 30 µM | > 30 µM | > 30 µM | – | – | –
14 | COc1ccc(N/C=C\C(=O)c2nc(-c3ccc(F)cc3)n3ccccc23)cc1OC | > 30 µM | > 30 µM | > 30 µM | > 30 µM | > 30 µM | – | – | –
15 | O=C1Nc2ccccc2/C1=C\c1nc(-c2ccccc2F)n2ccccc12 | – | – | – | – | – | – | 3.46 µM | –
16 | Fc1ccccc1-c1nc(-c2nc3ccc(C(F)(F)F)cc3[nH]2)c2ccccn12 | – | – | – | – | – | – | – | 1.37 µM
17 | O=C(/C=C\Nc1ccc(F)cc1)c1nc(-c2ccc(C(F)(F)F)cc2)n2ccccc12 | > 30 µM | > 30 µM | > 30 µM | > 30 µM | > 30 µM | – | – | –
18 | O=C(/C=C\Nc1ccc(Cl)cc1)c1nc(-c2ccc(C(F)(F)F)cc2)n2ccccc12 | 3.84 µM | 3.82 µM | > 30 µM | 18.5 µM | 11.5 µM | – | – | –
19 | COc1ccc(-c2nc(C(=O)/C=C\Nc3ccc4[nH]ccc4c3)c3ccccn23)cc1 | 28.7 µM | 13 µM | 5.12 µM | 4.8 µM | 17.4 µM | – | – | –
20 | O=C(/C=C\Nc1ccc(F)cc1)c1nc(-c2ccc(F)cc2)n2ccccc12 | 25.1 µM | 16.9 µM | > 30 µM | 13.2 µM | > 30 µM | – | – | –
21 | COc1ccc(N/C=C\C(=O)c2nc(-c3ccc(C(F)(F)F)cc3)n3ccccc23)cc1OC | > 30 µM | > 30 µM | > 30 µM | > 30 µM | > 30 µM | – | – | –
